# Reference: paper PMC6896334 (Cell reports, 2019)
# Residues, ends and D or L forms follow the SMILES beside them. *: point of attachment. Cbz = O=C(OCc1ccccc1)*
# How the values were obtained:
# [1] = target: T1, NanoLuc luciferase ID1 fusion protein (Homo sapiens, UniProt P41134); test: NanoBRET target engagement assay in permeabilized 293T cells; type: binding
# T1 sequence (P41134 1-155): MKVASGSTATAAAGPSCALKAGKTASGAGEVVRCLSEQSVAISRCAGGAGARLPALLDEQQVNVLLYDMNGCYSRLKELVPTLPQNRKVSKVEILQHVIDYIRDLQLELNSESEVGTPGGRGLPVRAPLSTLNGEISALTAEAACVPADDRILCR
# Outline: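 293T cells transfected with an N-terminal NanoLuc–ID1 fusion construct and plated 24 h later. Cells received 2 µM fluorescent tracer plus 0–60 µM competitor, then were permeabilised with digitonin (50 µg/mL). NanoBRET Nano-Glo substrate was added and the BRET ratio read, following the kit protocol for intracellular target engagement.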
# [2] = test system: ID1, ID2, ID3, and ID4; test: Western blot for ID proteins in HCT116 cells; type: cell-based, human; conditions: HCT116, 0–10 μM AGXA, 24 h
# [3] = test system: choroidal neovascularization; test: Laser-induced choroidal neovascularization; type: in vivo, mouse; conditions: intravitreal 1 μg dose, day 14
# Outline: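 Female C57BL/6 mice aged 4–6 weeks had laser rupture of Bruch's membrane at three sites per eye. Test compounds (1 or 5 µg) or DMSO were given intravitreally. At day 14, choroidal flat mounts were stained with FITC-Griffonia simplicifolia lectin, and CNV area was measured by fluorescence image analysis by an observer masked to group.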
# [4] = target: T2, Id1 (Mus musculus, UniProt P20067); test: Circular dichroism; type: binding; conditions: AGX51 0–50 μM; AGXA 0–110 μM in DMSO
# T2 sequence (P20067 1-148 isoform P20067-2): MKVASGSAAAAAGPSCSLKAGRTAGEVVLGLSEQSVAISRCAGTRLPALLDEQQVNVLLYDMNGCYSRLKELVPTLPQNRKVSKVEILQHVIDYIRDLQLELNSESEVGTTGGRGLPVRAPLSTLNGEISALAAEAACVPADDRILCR
# [5] = target: T2, Id1; test: Western blot for Id1 in 4T1 cells; type: cell-based; conditions: 4T1, 0–20 μM AGXA, 24 h
# Outline: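 4T1 cells were treated 24 h, collected by trypsinization, washed in PBS and lysed in sucrose/Tris pH 8.0/400 mM NaCl/MgCl2/0.5% NP40 buffer with protease inhibitors. Id1 immunoblots were quantified from 700 and 800 channel intensities, blank-subtracted and normalized to tubulin; IC50 reported from blots.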
# [6] = test system: HCT116 cells; test: HCT116 cell viability; type: cell-based, human; conditions: cell-based assays (HCT116 and 4T1)
# Outline: (§1)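 MTT viability: cells seeded at 5000/well and left overnight, then exposed to the test compound for 24 h. MTT (5 mg/mL) was added for 4 h, medium removed and formazan dissolved in DMSO. Absorbance was read at 570 nm.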
# [7] = Cell viability assays; type: cell-based; conditions: data not shown
# Outline: as §1
# [8] = test system: Id proteins; test: Degradation of Id proteins in cells; type: cell-based; conditions: data not shown
# [9] = target: T3, Id1-E47 interaction (Mus musculus, UniProt P20067); test: In vitro electrophoretic mobility shift assay; type: biochemical; conditions: data not shown
# T3 sequence (P20067 1-148 isoform P20067-2): T2 sequence (P20067 1-148 isoform P20067-2)
# Outline: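 Bacterially purified full-length E47 was mixed with a 32P-labelled E-box probe from the muscle creatine kinase enhancer, plus BSA, DTT, poly dI-dC, salmon sperm DNA and HeLa nuclear extract, with or without purified full-length Id1. Test compounds in DMSO (or DMSO alone) were added at rising concentrations for 30 min. Complexes were resolved on 5% native PAGE and autoradiographed.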
# [10] = target: T4, E47 (Homo sapiens, UniProt P15923); test: UV crosslinking of AGX51-XL2 to E47 and mass spectrometry; type: binding; conditions: data not shown
# T4 sequence (P15923 1-651 isoform P15923-2): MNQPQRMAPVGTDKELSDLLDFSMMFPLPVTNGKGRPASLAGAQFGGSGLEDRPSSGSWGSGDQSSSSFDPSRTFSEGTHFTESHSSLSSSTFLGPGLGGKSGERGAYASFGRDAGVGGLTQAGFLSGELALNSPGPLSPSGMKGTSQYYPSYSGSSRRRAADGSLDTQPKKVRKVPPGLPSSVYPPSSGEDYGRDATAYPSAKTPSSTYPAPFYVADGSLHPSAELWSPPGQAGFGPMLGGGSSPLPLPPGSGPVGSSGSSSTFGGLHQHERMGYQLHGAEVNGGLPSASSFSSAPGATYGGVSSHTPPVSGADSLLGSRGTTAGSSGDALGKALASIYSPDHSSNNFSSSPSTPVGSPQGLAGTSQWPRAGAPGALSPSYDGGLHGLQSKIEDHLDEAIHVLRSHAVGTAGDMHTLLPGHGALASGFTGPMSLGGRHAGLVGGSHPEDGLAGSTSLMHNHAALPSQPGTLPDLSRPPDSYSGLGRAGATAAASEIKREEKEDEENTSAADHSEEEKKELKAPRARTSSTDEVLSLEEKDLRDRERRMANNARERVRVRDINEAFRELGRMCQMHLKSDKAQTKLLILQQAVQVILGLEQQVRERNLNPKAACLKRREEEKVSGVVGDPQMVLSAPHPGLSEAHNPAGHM
# [11] = target: T5, Id1 (59–104) (Mus musculus, UniProt P20067); test: UV crosslinking of AGX51-XL2 to purified Id1 and mass spectrometry; type: binding; conditions: UV light 20 minutes
# T5 sequence (P20067 59-104): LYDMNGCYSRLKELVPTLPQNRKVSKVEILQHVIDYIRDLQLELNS
# Outline: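 Purified Id1 (aa 59–104, 1 µg) was mixed in the dark with 19.7 ng of a benzophenone photoreactive test-compound analog in DMSO and UV-irradiated for 20 min, with a no-UV control. Samples were run in the dark on a 15% denaturing gel and silver stained. Bands were excised for mass spectrometry.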
# [12] = target: T6, FLAG-ID1 (Homo sapiens, UniProt P41134); test: Ubiquitylation assay in HCT116 and U87 glioma cells; type: cell-based; conditions: 60 μM AGX51 2 h, then 20 μM MG132 for 6 h
# T6 sequence (P41134 1-155): T1 sequence (P41134 1-155)
# Outline: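 HCT116 cells co-transfected with FLAG-tagged ID1 and HA-ubiquitin. After 36 h they were exposed to 60 µM test compound for 2 h, then 20 µM MG132 for a further 6 h. Cells were washed in ice-cold PBS, lysed in TBS (50 mM Tris pH 8.0, 150 mM NaCl) containing 2% SDS, and boiled for 10 min.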
molecule,measurement,setting,value
"COc1ccccc1C(CCN(Cc1ccccc1)C(=O)CCOCCOCCNC(=O)CCC1=[N+]2C(=Cc3ccc(-c4ccc[nH]4)n3[B-]2(F)F)C=C1)c1ccc2c(c1)OCO2 (stereo not shown) [AGX51 tracer, 3-(17-(benzo[d][1,3]dioxol-5-yl)-14-benzyl-17-(2-methoxyphenyl)-3,13-dioxo-7,10-dioxa-4,14-diazaheptadecyl)-5,5-difluoro-7-(1H-pyrrol-2-yl)-5H-5λ4-dipyrrolo[1,2-c:2’,1’-f][1,3,2]diazaborinin-4-ium]",BRET ratio,"[1]; tracer 0–4 μM, digitonin-permeabilized 293T cells",dose-dependent increase in the BRET ratio
6-chloro-2-methyl-N-(4-propoxyphenyl)quinolin-4-amine hydrochloride [AGXA],ID1 protein levels relative to AGX51,[2],reduced Id protein levels at lower concentrations than AGX51
same,"area of CNV, AGXA compared with AGX51",[3],worked better than AGX51
same,competition with the AGX51 tracer (BRET ratio),"[1]; 2 μM AGX51 tracer, 0–60 μM competitor, 50 μg/mL digitonin",more efficiently
same,effect on Id1 secondary structure (CD spectra),[4],greater activity than AGX51
same,Id1 protein levels relative to AGX51,[5],reduced Id protein levels at lower concentrations than AGX51
same,reduction in IC50 values relative to AGX51,[6],~4 fold
"CC(C)c1ccc(NNC(=O)c2cc3ccccc3s2)cc1 [AGX8, N’-(4-isopropylphenyl)benzo[b]thiophene-2-carbohydrazide]","IC50 in cell viability assays, relative to AGX51",[7],higher IC50
same,"concentrations required to degrade Id proteins in cells, relative to AGX51",[8],higher concentrations
same,"concentrations required to perturb Id1 in the EMSA assay, relative to AGX51",[9],higher concentrations
"O=C(NCCC(c1ccccc1)c1ccccc1)c1ccc(C(=O)c2ccccc2)cc1 [AGX51-XL2, 4-benzoyl-N-(3,3-diphenylpropyl)bezamide]",covalent binding to E47,[10],nor was there evidence of AGX51-XL2 binding to E47
same,covalent binding to Id1 after UV exposure,[11],"covalently binding to Id1 at six residues (V73, P74, T75, P77, Q78, and R80)"
CC(C)C[C@@H](C=O)NC(=O)[C@H](CC(C)C)NC(=O)[C@H](CC(C)C)NC(=O)OCc1ccccc1 [MG132] (Cbz-Leu-Leu-Leu-aldehyde),ID1 ubiquitylation,[12],ID1 ubiquitylation was observed
